Laboratory results reported in publication PMC11822521 (ACS Omega, 2025).

Legend:
[1] = target: T1, VHR (Homo sapiens, UniProt P51452); test: Michaelis–Menten kinetic assay of VHR with OMFP; type: biochemical; conditions: read-out: Michaelis–Menten constant (Km); OMFP as substrate of VHR
Summary of the method: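 Full-length human His8-VHR expressed in E. coli, fixed at 2.5 nM, with OMFP titrated. Enzyme preincubated 20 min at room temperature, then substrate added. Fluorescence (ex 485/em 535 nm) read kinetically for 10 min. Initial velocities were background-corrected against no-enzyme wells and fitted to the Michaelis–Menten equation.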

[2] = target: T1, VHR; test: VHR dose–response inhibition assay with OMFP substrate; type: biochemical
Summary of the method: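 Ten-point curves, 100 μM to 5 nM final, in triplicate, with DMSO vehicle. Human His8-VHR (2.5 nM final) in pH 6 Bis-tris buffer with DTT and Tween-20 was preincubated with compound 20 min at room temperature. Reaction started with OMFP (6 μM final) and read at ex 485/em 535 nm for 10 min. Slopes were normalized to no-enzyme and vehicle controls and fitted to a four-parameter variable-slope model.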

[3] = target: T1, VHR; test: Isothermal titration calorimetry; type: binding; conditions: dissociation constant (KD), ITC; mean of two independent experiments ± SEM
Summary of the method: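 Run at 25 °C on full-length human VHR (His8-tagged, E. coli-expressed, Ni-NTA purified). Protein was 60–285 μM in PBS with 5% DMSO in the cell. Test compound (0.3–5 mM in the same buffer) was added as 20 injections of 6 μL. Baseline came from compound injected into buffer alone. KD was the mean of two independent runs.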

T1 sequence (P51452 whole entry): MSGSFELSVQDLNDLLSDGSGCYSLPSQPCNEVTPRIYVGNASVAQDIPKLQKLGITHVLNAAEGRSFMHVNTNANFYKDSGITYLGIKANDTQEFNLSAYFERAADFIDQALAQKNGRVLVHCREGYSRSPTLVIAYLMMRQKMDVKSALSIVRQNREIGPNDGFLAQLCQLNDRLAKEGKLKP

Km [1] [µM] | IC50 [2] [µM] | Kd [3] [µM] | Compound
5.4 |  |  | COc1ccc2c(c1)Oc1cc(OP(=O)(O)O)ccc1C21OC(=O)c2ccccc21 (stereo not drawn) [OMFP, 3-O-methylfluorescein phosphate]
 | 4.1 ± 1.8 | 7.6 ± 0.2 | O=P(O)(O)C(F)(F)c1cccc(-c2cccc(-c3cscn3)c2)c1 [SBP-4929, (Difluoro(3′-(thiazol-4-yl)-[1,1′-biphenyl]-3-yl)methyl)phosphonic Acid]
